From ChEMBL document CHEMBL4406830, “Galloyl esters of trans-stilbenes are inhibitors of FASN with anticancer activity on non-small cell lung cancer cells” (Eur J Med Chem, 2019)
Active and inactive are the calls of the source. The calls are words filed in the database; no cut-off is given here.

Tested on: NCI-H1703
Assay: Antiproliferative activity against human NCI-H1703 cells expressing FASN assessed as cell viability at 1 uM after 72 hrs in presence of exogenous lipid concentrate by MTS assay
Type: functional, cell-based
Outline: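 Cells were treated as in the MTS viability assay. After 6 h, chemically defined lipid concentrate was added to 2% v/v final. Incubation continued for a further 72 h, then viability was read by MTS at 490 nm. Cells were treated at 2 µM (PC-9) or 1 µM (H1703). Mean ± SD, n = 3, compared with compound alone.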

SMILES | inhibition
O=C(Oc1ccc(/C=C/c2ccc(OC(=O)c3cc(O)c(O)c(O)c3)cc2)cc1)c1cc(O)c(O)c(O)c1 | inactive
O=C(Oc1ccc(/C=C/c2cccc(OC(=O)c3cc(O)c(O)c(O)c3)c2)cc1)c1cc(O)c(O)c(O)c1 | inactive
